Series [1] has as its target T1, PI3-kinase p110-alpha/p85-alpha (Homo sapiens, UniProt P42336). The series can be described thus: Inhibition of PI3K p110alpha/p85alpha-mediated AKT1 phosphorylation at Ser473 in human U2OS cells. It counts as cell-based. The method, boiled down:
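Endogenous phospho-Akt1 (Ser473) measured in U2OS osteosarcoma cells kept in 0.1% FBS and then serum-stimulated; read-out by cell-based ELISA with femto chemiluminescent substrate.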

In series [2] the target is Serine/threonine-protein kinase mTOR (Homo sapiens, UniProt P42345). The series can be described thus: Inhibition of mTOR. In outline: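 mTOR (FRAP1) kinase assay using GFP-4E-BP1 substrate and a Tb-labelled anti-phospho-4E-BP1 (Thr46) antibody in a TR-FRET format, under the manufacturer's conditions; averages of two independent experiments run in duplicate.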
The target of series [3] is T2, NUAK family SNF1-like kinase 1 (Homo sapiens) (UniProt O60285).
T2 sequence (whole entry): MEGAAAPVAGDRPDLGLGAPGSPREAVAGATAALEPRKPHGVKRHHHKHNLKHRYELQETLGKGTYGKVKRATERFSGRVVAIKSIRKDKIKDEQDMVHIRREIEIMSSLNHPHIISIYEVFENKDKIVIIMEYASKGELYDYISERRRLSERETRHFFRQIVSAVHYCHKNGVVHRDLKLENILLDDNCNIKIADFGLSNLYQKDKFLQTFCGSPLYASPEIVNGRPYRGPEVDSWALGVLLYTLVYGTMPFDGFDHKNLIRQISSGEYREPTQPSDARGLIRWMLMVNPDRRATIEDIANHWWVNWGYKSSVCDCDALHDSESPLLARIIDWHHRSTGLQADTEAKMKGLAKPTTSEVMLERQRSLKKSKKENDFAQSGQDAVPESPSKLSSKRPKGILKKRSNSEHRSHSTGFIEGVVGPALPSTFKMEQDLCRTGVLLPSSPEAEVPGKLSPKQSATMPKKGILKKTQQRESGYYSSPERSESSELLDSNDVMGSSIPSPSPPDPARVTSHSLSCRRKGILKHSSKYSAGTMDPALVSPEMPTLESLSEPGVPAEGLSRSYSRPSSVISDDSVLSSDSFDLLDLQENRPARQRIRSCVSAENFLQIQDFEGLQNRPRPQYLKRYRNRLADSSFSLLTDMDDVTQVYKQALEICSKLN
The series can be described thus: Inhibition of ARK5 at 5 to 10 uM.

Series [4] deals with Serine/threonine-protein kinase B-raf (Homo sapiens), P15056 [V600E]. The series can be described thus: Inhibition of BRAF V600E mutant at 5 to 10 uM.
The target of series [5] is Focal adhesion kinase 1 (Homo sapiens) (UniProt Q05397). The series can be described thus: Inhibition of FAK at 5 to 10 uM.
The target in series [6] is Tyrosine-protein kinase JAK2 (Homo sapiens) (UniProt O60674). The series can be described thus: Inhibition of JAK2 at 5 to 10 uM.
Series [7] deals with Mitogen-activated protein kinase 8 (Homo sapiens) (UniProt P45983). Briefly: Inhibition of JNK1 at 5 to 10 uM.
Series [8] addresses Hepatocyte growth factor receptor (Homo sapiens) (UniProt P08581). The series can be described thus: Inhibition of MET at 5 to 10 uM.
In series [9] the target is Ribosomal protein S6 kinase alpha-1 (Homo sapiens) (UniProt Q15418). The series can be described thus: Inhibition of RPS6KA1 at 5 to 10 uM.
For series [10], the target named is T1, PI3-kinase p110-alpha/p85-alpha. Briefly: Inhibition of PI3K p110alpha/p85alpha. The class given is protein-complex assay. In outline: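 Biochemical kinase assay following the kit manufacturer's protocol with a modified kinase buffer (50 mM HEPES pH 7.5, 3 mM MgCl2, 100 mM NaCl, 1 mM EGTA, 0.04% CHAPS, 2 mM TCEP, 0.01 mg/ml BGG); 10 nM enzyme; ATP 50 µM; values are averages of two independent experiments, each in duplicate.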

Series [11] is described as follows: Metabolic stability in human liver microsomes assessed as compound remaining at 1 uM after 30 mins.
Series [12] in a line: Metabolic stability in mouse liver microsomes assessed as compound remaining at 1 uM after 30 mins.
The next series deals with T3, CYP1A2 (Homo sapiens, UniProt P05177).
T3 sequence (P05177 whole entry): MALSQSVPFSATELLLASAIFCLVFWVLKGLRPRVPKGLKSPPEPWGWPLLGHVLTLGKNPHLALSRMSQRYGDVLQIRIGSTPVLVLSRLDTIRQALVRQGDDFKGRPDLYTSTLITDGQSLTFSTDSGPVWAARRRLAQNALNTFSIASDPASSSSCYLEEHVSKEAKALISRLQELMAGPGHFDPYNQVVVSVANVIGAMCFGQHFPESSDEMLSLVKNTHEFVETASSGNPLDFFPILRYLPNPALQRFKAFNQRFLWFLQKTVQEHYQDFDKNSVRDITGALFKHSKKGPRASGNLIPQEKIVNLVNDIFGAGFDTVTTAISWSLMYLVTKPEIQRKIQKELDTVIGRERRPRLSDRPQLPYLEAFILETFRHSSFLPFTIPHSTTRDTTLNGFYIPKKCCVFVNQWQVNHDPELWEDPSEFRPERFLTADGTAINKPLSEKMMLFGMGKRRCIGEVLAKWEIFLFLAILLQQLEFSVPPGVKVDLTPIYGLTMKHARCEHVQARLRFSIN
Briefly: Inhibition of CYP1A2 at 10 uM. It counts as ADME. The method, boiled down:
(§1)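 CYP isoform panel (1A2, 2C9, 2C19, 2D6, 3A4); percent inhibition recorded at 10 µM test compound; run in duplicate by an outside contractor.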

For another series, the target named is CYP2C9 (Homo sapiens, UniProt P11712). The series can be described thus: Inhibition of CYP2C9 at 10 uM. The class given is ADME. In outline: as §1
A further series deals with CYP2C19 (Homo sapiens, UniProt P33261). Briefly: Inhibition of CYP2C19 at 10 uM. It counts as ADME. In outline: as §1
A further series concerns the target CYP2D6 (Homo sapiens, UniProt P10635). The series can be described thus: Inhibition of CYP2D6 at 10 uM. It counts as ADME. In outline:
as §1

The next series has as its target CYP3A4 (Homo sapiens, UniProt P08684). The series can be described thus: Inhibition of CYP3A4 at 10 uM. It counts as ADME. In outline:
as §1

pEC50, pIC50: −log10 of the molar value.

Sequence of Hepatocyte growth factor receptor (Homo sapiens) (P08581 whole entry): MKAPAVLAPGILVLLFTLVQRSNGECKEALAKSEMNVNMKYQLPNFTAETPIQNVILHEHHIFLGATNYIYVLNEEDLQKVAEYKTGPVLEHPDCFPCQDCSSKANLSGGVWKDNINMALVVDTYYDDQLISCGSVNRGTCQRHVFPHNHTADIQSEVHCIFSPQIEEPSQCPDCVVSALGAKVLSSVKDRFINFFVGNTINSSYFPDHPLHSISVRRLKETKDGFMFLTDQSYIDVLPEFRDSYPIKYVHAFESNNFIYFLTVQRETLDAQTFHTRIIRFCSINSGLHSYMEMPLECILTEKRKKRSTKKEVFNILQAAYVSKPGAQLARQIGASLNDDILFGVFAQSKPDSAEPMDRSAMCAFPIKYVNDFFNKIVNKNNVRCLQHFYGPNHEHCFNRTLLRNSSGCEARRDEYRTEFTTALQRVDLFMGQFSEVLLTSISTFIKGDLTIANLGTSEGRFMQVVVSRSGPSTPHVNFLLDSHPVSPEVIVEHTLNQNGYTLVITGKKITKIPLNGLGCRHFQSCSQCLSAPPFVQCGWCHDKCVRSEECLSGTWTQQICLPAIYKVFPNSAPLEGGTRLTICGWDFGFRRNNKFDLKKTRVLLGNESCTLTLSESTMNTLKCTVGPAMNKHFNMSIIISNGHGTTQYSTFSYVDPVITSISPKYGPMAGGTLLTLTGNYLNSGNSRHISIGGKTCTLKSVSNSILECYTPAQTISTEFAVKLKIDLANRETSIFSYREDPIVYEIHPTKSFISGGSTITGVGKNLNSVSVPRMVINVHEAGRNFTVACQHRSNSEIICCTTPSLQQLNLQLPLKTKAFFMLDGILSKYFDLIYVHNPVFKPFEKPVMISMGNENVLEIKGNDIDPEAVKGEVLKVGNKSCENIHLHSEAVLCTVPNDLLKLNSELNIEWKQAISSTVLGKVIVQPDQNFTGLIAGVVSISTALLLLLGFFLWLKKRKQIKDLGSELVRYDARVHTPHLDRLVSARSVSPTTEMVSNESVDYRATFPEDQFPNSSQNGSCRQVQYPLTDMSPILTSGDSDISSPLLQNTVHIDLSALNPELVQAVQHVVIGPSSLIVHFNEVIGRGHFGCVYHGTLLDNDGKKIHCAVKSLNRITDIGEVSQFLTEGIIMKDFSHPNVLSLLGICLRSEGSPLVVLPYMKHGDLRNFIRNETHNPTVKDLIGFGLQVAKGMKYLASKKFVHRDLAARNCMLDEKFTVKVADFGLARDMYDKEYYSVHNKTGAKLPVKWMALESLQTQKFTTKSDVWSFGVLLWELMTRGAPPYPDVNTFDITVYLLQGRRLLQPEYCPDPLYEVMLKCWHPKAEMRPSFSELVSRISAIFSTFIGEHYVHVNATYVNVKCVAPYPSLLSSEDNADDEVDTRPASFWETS
Sequence of Focal adhesion kinase 1 (Homo sapiens) (Q05397 2-1052 limits assumed): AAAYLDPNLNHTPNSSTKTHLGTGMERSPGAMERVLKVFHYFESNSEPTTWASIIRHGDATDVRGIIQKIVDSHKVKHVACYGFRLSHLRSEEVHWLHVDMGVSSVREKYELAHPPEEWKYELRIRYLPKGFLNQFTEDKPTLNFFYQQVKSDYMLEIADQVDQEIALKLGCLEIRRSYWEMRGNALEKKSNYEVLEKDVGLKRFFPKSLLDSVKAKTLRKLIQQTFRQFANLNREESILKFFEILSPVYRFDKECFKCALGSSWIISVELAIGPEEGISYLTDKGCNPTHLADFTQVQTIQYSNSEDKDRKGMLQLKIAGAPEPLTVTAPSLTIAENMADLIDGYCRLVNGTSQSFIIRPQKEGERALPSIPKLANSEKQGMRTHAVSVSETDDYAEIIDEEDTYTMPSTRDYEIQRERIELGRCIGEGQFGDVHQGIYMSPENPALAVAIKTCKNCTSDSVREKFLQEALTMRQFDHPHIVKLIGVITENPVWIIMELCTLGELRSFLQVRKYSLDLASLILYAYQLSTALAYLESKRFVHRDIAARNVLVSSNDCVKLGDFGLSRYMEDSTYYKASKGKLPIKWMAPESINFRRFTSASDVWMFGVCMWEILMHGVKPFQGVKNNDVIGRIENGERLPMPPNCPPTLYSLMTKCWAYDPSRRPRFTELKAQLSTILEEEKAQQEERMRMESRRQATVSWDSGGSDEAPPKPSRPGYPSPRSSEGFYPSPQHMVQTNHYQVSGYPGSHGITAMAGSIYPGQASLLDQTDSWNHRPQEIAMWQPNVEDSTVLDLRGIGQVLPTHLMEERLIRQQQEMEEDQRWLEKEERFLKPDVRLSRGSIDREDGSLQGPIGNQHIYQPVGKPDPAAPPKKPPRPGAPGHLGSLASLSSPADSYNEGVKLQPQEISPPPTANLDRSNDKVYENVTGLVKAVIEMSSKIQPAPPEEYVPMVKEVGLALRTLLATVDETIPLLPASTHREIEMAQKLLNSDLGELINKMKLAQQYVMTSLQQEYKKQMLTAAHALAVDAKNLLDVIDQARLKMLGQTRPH
Sequence of Ribosomal protein S6 kinase alpha-1 (Homo sapiens) (Q15418 whole entry): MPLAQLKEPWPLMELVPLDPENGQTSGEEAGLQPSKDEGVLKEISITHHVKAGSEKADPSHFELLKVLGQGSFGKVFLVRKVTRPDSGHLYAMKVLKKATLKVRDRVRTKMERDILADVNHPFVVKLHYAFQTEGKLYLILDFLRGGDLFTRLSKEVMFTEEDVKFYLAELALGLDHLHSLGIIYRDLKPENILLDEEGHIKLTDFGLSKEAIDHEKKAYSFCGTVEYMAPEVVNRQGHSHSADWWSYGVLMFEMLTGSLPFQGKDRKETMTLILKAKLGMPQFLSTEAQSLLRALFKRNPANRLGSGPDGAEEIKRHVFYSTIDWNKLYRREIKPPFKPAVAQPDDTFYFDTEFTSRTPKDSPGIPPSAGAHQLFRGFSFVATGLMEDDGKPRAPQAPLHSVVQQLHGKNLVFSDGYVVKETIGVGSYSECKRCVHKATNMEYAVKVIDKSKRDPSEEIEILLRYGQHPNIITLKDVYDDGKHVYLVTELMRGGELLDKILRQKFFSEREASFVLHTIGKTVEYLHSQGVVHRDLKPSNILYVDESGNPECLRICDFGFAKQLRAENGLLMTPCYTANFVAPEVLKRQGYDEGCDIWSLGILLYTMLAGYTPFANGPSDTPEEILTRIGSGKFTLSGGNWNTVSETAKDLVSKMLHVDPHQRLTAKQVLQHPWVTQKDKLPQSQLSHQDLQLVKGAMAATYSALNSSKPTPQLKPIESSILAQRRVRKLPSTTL
T1 sequence (P27986 whole entry): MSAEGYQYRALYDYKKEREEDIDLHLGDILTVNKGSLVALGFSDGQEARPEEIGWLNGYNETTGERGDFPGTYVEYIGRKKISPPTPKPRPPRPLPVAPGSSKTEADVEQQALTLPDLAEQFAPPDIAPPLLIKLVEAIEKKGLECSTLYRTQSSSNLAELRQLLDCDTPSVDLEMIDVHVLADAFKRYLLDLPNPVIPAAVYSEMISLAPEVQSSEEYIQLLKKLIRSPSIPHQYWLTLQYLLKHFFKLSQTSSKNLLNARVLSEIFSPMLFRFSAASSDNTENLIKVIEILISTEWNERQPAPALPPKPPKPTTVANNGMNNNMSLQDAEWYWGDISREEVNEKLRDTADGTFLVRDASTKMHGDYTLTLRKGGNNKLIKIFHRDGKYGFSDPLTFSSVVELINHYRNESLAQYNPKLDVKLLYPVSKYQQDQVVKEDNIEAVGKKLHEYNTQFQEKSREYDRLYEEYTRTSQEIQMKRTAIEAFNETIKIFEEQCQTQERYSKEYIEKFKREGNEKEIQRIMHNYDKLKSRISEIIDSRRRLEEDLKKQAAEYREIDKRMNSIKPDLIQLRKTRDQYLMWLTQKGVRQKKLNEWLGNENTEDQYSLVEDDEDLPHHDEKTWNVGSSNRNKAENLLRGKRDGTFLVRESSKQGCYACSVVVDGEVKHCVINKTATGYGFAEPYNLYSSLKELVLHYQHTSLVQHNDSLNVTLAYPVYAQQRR
T1 sequence (P42336 whole entry): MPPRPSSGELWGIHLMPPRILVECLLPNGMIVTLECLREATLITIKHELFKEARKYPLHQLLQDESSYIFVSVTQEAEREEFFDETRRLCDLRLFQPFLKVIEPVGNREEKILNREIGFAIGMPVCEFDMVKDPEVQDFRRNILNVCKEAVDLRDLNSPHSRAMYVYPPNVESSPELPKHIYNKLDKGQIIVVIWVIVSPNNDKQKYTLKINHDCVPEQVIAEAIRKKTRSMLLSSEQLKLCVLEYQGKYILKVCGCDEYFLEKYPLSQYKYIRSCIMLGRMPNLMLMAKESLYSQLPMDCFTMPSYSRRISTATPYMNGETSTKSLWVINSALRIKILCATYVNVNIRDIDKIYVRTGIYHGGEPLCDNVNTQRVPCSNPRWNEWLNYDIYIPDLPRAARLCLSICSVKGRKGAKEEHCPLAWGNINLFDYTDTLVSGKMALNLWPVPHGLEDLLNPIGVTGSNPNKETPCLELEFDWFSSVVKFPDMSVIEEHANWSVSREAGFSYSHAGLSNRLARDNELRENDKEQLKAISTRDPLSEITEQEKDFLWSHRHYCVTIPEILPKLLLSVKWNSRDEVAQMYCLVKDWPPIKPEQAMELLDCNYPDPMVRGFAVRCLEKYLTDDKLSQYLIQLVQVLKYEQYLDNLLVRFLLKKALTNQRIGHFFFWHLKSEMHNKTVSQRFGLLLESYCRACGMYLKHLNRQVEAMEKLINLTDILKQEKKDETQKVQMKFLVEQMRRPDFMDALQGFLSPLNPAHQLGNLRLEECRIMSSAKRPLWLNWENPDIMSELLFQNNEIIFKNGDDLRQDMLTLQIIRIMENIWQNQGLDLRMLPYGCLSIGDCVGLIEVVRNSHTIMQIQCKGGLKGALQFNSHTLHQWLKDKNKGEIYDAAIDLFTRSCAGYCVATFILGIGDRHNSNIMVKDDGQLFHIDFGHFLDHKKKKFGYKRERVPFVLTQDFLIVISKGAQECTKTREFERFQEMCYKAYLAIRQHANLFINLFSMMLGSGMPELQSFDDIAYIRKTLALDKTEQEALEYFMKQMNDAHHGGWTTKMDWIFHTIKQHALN

`CNC(=O)c1cn2cc(-c3cccc4[nH]ncc34)nc(N3CCOCC3)c2n1`: in series [1], the pEC50 (as a rule, −log10 of the EC50, conventionally taken in molar units) is 6.22. Moreover, in [2], the negative logarithm of the IC50 (pIC50) (in general, the negative decadic logarithm of the IC50, by convention in mol/L) is < 5.00. The inhibition (commonly the percentage by which the read-out fell short of the control) in series [3] is < 50%; in series [4], < 50%; in [5], 50%; in [6], < 50%; in [7], < 50%; in series [8], < 50%. The inhibition in series [9] is < 50%.

Turning to `CN(C)CCCNC(=O)c1cn2cc(-c3cccc4[nH]ncc34)nc(N3CCOCC3)c2n1`, the pIC50 in [10] was 7.46; in series [2], < 5.00. Besides, in series [1], the pEC50 was 6.37. Moreover, the inhibition in series [3] was < 50%; in series [4] it was < 50%; in series [5] it was 50%; in series [6], < 50%; in series [7] it was < 50%; in series [8], < 50%. The inhibition in series [9] was < 50%.

Take `COCCCNC(=O)c1cn2cc(-c3cccc4[nH]ncc34)nc(N3CCOCC3)c2n1`: the negative logarithm of the IC50 (pIC50) in [10] was 7.51; in [2] it was < 5.00. In series [1], this molecule showed a pEC50 of 6.94. Besides, the inhibition in series [3] was < 50%; in series [4], < 50%; in series [5] it was 50%; in [6], < 50%; in series [7] it was < 50%; in series [8] it was < 50%. Further, the inhibition in series [9] was < 50%.

Turning to `CS(=O)(=O)N1CCN(Cc2cn3c(C#N)c(-c4cccc5[nH]ncc45)nc(N4CCOCC4)c3n2)CC1`, the pIC50 in series [10] is 6.71; in series [2], < 5.00. The negative-log EC50 (pEC50) in series [1] was 6.69. Also, the inhibition in [3] is < 50%; in series [4] it was < 50%; in series [5], 50%; in series [6] it was < 50%; in series [7], < 50%; in [8], < 50%. Also, the inhibition in [9] is < 50%.

Take `CS(=O)(=O)N1CCN(Cc2nc3c(N4CCOCC4)nc(-c4cccc5[nH]ncc45)cn3c2Br)CC1`: the pIC50 in series [10] was 7.33; in series [2], < 5.00. In addition, the negative-log EC50 (pEC50) in series [1] is 6.68. The inhibition in series [3] is < 50%; in series [4], < 50%; in series [5], 50%; in [6] it was < 50%; in [7] it was < 50%; in [8], < 50%. In series [9], the inhibition is < 50%.

`O=C(NCCN1CCOCC1)c1cn2cc(-c3cccc4[nH]ncc34)nc(N3CCOCC3)c2n1` showed a negative-log EC50 (pEC50) in [1] of 6.34. Also, the pIC50 in series [2] is < 5.00. Further, the inhibition is < 50% in series [3]; < 50% in series [4]; 50% in series [5]; < 50% in series [6]; < 50% in [7]; < 50% in series [8]. For the same molecule, the inhibition in series [9] was < 50%.

With `CS(=O)(=O)N1CCN(Cc2cn3cc(-c4cccc5[nH]ncc45)nc(N4CCOCC4)c3n2)CC1`, the pIC50 in series [2] was < 5.00. The inhibition is < 50% in series [3]; < 50% in series [4]; 50% in series [5]; < 50% in series [6]; < 50% in [7]; < 50% in series [8]. Besides, the inhibition in [9] is < 50%. The fraction remaining (usually what is left of the initial amount, in per cent) at 0.5 h, 1 µM in [11] is 48%; in [12], 32%. The inhibition at 10 µM against CYP1A2, at CYP2C9, against CYP2C19, on CYP2D6 and against CYP3A4 was < 25% in each case.

On to `CS(=O)(=O)N1CCN(Cc2cn3c(Cl)c(-c4cccc5[nH]ncc45)nc(N4CCOCC4)c3n2)CC1`, for which the negative logarithm of the IC50 (pIC50) in series [10] is 6.84; in series [2], < 5.00. In series [1], this molecule showed a negative-log EC50 (pEC50) of 6.31. For the same molecule, the inhibition in series [3] was < 50%; in series [4] it was < 50%; in series [5], 50%; in [6], < 50%; in series [7], < 50%; in series [8], < 50%. Besides, the inhibition in series [9] was < 50%. Moreover, the amount remaining at 0.5 h, 1 µM in series [11] was determined as 35%; in [12] it was 28%. Also, the inhibition at 10 µM against CYP1A2, against CYP2C9, against CYP2C19, against CYP2D6 and on CYP3A4 was < 25% throughout.
